Active and inactive are the calls of the source. The rule behind the calls is not given here.
Experiments:
[1] = system: Mus musculus; experiment: Antialzheimer activity in mouse harboring CX3CR1-GFP+/- assessed as microglial elimination in brain at 600 ppm administered as chow for 7 days relative to control; assay type: functional; settings: route po, time 7 day
[2] = Drug concentration in 5XFAD mouse plasma at 1200 ppm administered as rodent chow for 180 days; assay type: ADME, cell-free; settings: route po, time 180 day
[3] = biological target: Eukaryotic elongation factor 2 kinase (Homo sapiens, UniProt O00418); experiment: Inhibition of EEF2K (unknown origin)
Chain of Eukaryotic elongation factor 2 kinase (O00418 whole entry): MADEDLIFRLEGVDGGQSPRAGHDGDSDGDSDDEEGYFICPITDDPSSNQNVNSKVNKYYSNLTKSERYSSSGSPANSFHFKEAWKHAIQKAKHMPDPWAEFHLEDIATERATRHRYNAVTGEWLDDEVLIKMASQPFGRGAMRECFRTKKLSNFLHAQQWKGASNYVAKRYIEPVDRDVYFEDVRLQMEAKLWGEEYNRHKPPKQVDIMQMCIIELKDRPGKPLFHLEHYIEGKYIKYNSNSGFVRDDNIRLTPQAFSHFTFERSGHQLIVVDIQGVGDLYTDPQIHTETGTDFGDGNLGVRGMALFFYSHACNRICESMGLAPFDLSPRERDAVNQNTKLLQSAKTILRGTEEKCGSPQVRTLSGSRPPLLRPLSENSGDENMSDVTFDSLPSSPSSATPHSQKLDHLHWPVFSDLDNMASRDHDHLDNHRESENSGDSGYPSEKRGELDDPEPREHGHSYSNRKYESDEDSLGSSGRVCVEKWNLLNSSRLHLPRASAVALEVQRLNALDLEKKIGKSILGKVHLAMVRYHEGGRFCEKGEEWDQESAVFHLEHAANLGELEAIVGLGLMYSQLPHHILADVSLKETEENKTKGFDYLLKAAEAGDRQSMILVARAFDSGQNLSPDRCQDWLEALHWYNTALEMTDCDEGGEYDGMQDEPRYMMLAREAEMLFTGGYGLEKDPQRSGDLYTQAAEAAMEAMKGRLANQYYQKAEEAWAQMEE

[4] = AUC (0 to infinity) in monkey at 1.35 mg/kg, iv administered as single dose; assay type: ADME, organism-based, Macaca mulatta; settings: rhesus monkey, in vivo
[5] = Half-life in monkey at 1.35 mg/kg, iv administered as single dose; assay type: ADME, organism-based, Macaca mulatta; settings: rhesus monkey, in vivo
[6] = system: Mus musculus; experiment: Antialzheimer activity in 5XFAD mouse assessed as number of Iba positive cells per FOV in retro spinal cortex at 1200 ppm administered as rodent chow starting from 1.5 months and measured after 7 months (reference value: 473 to 792); assay type: functional; settings: route po, time 5.5 months, 4015 h
[7] = biological target: SRSF protein kinase 2 (Homo sapiens, UniProt P78362); experiment: Inhibition of SRPK2 (unknown origin)
Chain of SRSF protein kinase 2 (P78362 whole entry): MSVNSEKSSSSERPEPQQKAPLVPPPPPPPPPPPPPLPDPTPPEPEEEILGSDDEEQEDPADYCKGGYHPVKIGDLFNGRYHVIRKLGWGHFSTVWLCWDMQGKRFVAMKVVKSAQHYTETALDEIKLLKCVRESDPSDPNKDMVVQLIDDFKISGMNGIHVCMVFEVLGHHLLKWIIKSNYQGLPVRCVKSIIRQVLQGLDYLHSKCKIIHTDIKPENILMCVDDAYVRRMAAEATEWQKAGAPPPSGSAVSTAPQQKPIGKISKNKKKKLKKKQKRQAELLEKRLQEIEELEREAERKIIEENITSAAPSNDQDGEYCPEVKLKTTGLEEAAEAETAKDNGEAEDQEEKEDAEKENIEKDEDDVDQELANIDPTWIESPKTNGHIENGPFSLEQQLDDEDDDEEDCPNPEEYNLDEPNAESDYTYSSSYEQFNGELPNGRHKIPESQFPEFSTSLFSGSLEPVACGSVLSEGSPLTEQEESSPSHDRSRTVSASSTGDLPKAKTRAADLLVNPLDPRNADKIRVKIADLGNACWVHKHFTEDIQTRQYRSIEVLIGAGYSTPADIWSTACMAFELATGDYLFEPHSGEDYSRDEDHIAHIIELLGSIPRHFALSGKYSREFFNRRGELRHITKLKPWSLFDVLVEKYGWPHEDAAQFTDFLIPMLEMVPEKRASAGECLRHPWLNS

[8] = system: Mus musculus; experiment: Effect on APP processing pathway in wildtype mouse assessed as PS1 protein signal intensity in cortex at 1200 ppm administered as rodent starting from 1.5 months and measured after 7 months (reference value: 78.906 to 243.681 %); assay type: functional; settings: route po, time 5.5 months, 4015 h
[9] = system: Mus musculus; experiment: Antialzheimer activity in 5XFAD mouse assessed as time spent in perimeter zone at 1200 ppm administered as rodent chow for 10 to 24 weeks by Open field test (reference value: 169.1 to 285.1 sec); assay type: functional; settings: route po, time 10-24 weeks
[10] = Drug concentration in 5XFAD mouse brain at 1200 ppm administered as rodent chow for 180 days; assay type: ADME, tissue-based; settings: route po, time 180 day, read-out: Ct
[11] = Effect on Ctsz gene expression in 5XFAD mouse hippocampus at 1200 ppm administered as rodent chow starting from 1.5 months and measured after 7 months by RNA-Seq analysis (reference value: 34.576 to 51.120 RPKM); assay type: functional; settings: route po, time 5.5 months, 4015 h
[12] = system: Mus musculus; experiment: Antialzheimer activity in 5XFAD mouse assessed as amyloidbeta42 level in detergent soluble thalamus fraction measured per microgram protein at 1200 ppm administered as rodent chow starting from 1.5 months and measured after 7 months by ELISA (reference value: 0 to 0.271 pg); assay type: functional; settings: route po, time 5.5 months, 4015 h
How it was run: (§1)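 PLX5622 at 1200 ppm in chow given to 5xFAD mice from 1.5 months to 4 or 7 months of age; cortex and thalamus homogenized in TPER (detergent-soluble), pellets re-homogenized in 70% formic acid and spun 100,000 g, 1 h, 4 °C (insoluble); protein by Bradford/Lowry; Aβ species measured by Meso Scale electrochemiluminescence immunoassay, normalized to protein; n = 7–8 per group at 7 months.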

[13] = system: Mus musculus; experiment: Antialzheimer activity in 5XFAD mouse assessed as proportion of time spent freezing at 1200 ppm administered as rodent chow for 10 to 24 weeks by […] (reference value: 0.00 to 0.43); assay type: functional; settings: route po, time 10-24 weeks
[14] = biological target: Ephrin type-A receptor 3 (Homo sapiens, UniProt P29320); experiment: Inhibition of EPHA3 (unknown origin)
[15] = system: Mus musculus; experiment: Antialzheimer activity in 5XFAD mouse assessed as number of S100bteta positive cells per FOV in […] cortex at 1200 ppm administered as rodent chow for 10 to 24 weeks by immunolabelling based confocal microscopic analysis (reference value: 320 to 427); assay type: functional; settings: route po, time 10-24 weeks
[16] = biological target: Cytoplasmic tyrosine-protein kinase BMX (Homo sapiens, UniProt P51813); experiment: Inhibition of BMX (unknown origin)
[17] = Effect on Cx3cr1 gene expression in 5XFAD mouse hippocampus at 1200 ppm administered as rodent chow starting from 1.5 months and measured after 7 months by RNA-Seq analysis (reference value: 17.752 to 23.676 RPKM); assay type: functional; settings: route po, time 5.5 months, 4015 h
[18] = biological target: Receptor-type tyrosine-protein kinase FLT3 (Homo sapiens, UniProt P36888); experiment: Inhibition of FLT3 (unknown origin)
Chain of Receptor-type tyrosine-protein kinase FLT3 (P36888 whole entry): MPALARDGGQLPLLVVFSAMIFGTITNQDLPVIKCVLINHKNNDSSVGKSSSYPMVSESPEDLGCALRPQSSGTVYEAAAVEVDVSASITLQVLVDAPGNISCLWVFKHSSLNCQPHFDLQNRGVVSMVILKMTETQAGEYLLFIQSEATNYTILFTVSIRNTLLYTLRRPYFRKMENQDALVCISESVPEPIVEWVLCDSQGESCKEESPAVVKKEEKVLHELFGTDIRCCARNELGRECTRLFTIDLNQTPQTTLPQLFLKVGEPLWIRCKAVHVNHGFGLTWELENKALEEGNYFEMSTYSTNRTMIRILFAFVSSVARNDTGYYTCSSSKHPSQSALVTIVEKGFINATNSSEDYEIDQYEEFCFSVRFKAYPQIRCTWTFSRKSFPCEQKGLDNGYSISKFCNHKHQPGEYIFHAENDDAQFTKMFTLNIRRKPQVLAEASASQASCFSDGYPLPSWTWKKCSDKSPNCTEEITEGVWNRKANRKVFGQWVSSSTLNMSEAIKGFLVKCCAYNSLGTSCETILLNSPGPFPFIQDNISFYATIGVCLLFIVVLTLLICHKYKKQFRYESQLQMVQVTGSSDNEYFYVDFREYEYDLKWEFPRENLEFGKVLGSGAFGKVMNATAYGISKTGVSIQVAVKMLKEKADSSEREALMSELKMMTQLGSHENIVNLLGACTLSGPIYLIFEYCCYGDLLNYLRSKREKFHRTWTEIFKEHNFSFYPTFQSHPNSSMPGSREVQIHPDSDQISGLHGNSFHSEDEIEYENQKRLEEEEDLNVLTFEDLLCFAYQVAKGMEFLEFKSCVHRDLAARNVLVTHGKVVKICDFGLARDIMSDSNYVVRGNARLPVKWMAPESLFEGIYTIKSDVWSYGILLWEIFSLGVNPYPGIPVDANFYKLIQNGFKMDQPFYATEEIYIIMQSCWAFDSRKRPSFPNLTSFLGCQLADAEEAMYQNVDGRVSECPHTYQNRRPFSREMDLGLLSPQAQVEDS

[19] = system: Mus musculus; experiment: Antialzheimer activity in 5XFAD mouse assessed as amyloidbeta40 level in detergent insoluble cortex fraction measured per microgram protein at 1200 ppm administered as rodent chow starting from 1.5 months and measured after 7 months by ELISA (reference value: 615.15 to 39796 pg); assay type: functional; settings: route po, time 5.5 months, 4015 h; how it was run: as §1
[20] = biological target: Serine/threonine-protein kinase BRSK1 (Homo sapiens, UniProt Q8TDC3); experiment: Inhibition of BRSK1 (unknown origin)
Chain of Serine/threonine-protein kinase BRSK1 (Q8TDC3 whole entry): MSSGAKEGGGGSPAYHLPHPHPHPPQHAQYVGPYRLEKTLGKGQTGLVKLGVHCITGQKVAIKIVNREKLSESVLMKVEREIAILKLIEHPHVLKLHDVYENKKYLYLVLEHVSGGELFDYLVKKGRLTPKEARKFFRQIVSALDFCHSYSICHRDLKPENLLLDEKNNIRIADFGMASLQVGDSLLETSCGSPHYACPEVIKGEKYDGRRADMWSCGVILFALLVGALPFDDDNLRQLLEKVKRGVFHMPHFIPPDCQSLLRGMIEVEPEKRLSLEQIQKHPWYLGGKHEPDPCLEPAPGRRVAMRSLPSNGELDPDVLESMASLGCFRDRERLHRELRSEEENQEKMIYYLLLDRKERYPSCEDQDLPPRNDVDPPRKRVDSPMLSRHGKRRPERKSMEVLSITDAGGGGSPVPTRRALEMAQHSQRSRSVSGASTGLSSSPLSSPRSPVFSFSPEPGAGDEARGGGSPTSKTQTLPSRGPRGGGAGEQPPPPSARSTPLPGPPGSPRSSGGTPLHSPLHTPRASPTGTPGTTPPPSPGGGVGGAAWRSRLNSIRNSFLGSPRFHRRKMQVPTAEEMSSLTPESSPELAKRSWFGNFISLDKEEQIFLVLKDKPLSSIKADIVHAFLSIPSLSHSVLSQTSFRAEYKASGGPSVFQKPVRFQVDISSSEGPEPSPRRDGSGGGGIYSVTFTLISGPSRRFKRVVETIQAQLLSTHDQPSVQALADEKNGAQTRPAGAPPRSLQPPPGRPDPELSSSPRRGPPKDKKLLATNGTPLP

[21] = system: Mus musculus; experiment: Prevention of P2ry12 gene upregulation in 5XFAD mouse hippocampus at 1200 ppm administered as rodent chow starting from 1.5 months and measured after 7 months by Nanostring analysis; assay type: functional, tissue-based; settings: route po, time 5.5 months
[22] = Effect on Clec7a gene expression in wild type mouse cortex at 1200 ppm administered as rodent chow starting from 1.5 months and measured after 7 months by RNA-Seq analysis (reference value: 0 to 0.413 RPKM); assay type: functional; settings: route po, time 5.5 months, 4015 h
How it was run: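 WT and 5xFAD mice were treated with 1200 ppm PLX5622 chow or control chow from 1.5 to 7 months of age. Brains were microdissected into cortex, hippocampus and thalamus, and RNA was extracted from tissue powder. Whole-transcriptome RNA-Seq libraries were sequenced, with n = 4 per group per region (48 samples).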

[23] = system: Mus musculus; experiment: Effect on APP processing pathway in 5XFAD mouse assessed as C83 protein signal intensity in cortex at 1200 ppm administered as rodent starting from 1.5 months and measured after 7 months (reference value: 37.776 to 172.037 %); assay type: functional; settings: route po, time 5.5 months, 4015 h
[24] = biological target: Tyrosine-protein kinase JAK3 (Homo sapiens, UniProt P52333); experiment: Inhibition of JAK3 (unknown origin)
[25] = biological target: Phosphorylase b kinase gamma catalytic chain, skeletal muscle/heart isoform (Homo sapiens, UniProt Q16816); experiment: Inhibition of PHKG1 (unknown origin)
Chain of Phosphorylase b kinase gamma catalytic chain, skeletal muscle/heart isoform (Q16816 whole entry, canonical isoform): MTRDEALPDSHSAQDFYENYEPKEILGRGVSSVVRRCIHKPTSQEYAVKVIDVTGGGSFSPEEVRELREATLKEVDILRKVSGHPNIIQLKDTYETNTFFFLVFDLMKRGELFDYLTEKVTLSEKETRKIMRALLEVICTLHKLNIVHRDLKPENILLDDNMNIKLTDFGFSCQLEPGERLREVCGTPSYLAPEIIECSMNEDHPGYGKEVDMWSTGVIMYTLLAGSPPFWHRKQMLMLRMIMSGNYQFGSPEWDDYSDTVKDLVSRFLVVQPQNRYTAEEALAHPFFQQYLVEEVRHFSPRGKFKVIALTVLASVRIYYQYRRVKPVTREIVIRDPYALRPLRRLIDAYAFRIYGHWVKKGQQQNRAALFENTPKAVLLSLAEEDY

[26] = biological target: Ephrin type-A receptor 5 (Homo sapiens, UniProt P54756); experiment: Inhibition of EPHA5 (unknown origin)
Chain of Ephrin type-A receptor 5 (P54756 whole entry): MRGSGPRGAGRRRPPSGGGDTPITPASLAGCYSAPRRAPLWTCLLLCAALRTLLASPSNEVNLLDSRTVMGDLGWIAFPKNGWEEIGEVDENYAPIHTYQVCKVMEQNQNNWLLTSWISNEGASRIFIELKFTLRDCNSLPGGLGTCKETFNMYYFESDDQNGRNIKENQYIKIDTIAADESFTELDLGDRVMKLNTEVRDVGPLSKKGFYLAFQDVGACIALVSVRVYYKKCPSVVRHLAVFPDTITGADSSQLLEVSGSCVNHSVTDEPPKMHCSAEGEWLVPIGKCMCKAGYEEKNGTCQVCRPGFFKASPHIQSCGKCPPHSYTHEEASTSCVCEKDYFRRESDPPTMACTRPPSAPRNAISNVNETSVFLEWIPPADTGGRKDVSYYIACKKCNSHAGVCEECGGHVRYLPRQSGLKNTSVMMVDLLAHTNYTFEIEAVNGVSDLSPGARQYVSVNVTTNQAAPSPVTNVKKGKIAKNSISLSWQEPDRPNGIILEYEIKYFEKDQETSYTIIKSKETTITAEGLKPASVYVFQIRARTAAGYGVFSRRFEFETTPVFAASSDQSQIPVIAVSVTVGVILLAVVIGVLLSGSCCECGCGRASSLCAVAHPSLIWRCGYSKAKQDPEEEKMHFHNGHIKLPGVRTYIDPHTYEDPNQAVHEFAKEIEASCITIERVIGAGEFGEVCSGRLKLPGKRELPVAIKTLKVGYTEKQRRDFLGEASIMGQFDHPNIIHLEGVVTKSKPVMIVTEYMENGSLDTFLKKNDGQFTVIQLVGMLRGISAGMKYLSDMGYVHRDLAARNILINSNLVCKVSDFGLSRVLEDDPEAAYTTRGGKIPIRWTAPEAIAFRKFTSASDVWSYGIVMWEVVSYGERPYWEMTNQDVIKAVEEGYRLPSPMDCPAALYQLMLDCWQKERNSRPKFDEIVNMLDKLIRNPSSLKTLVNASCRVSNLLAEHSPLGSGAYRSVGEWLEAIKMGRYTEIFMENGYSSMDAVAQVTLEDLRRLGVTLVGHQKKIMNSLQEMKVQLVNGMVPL

[27] = system: Mus musculus; experiment: Antialzheimer activity in 5XFAD mouse assessed as number of This-S positive cells per FOV in […] cortex at 1200 ppm administered as rodent chow starting from 1.5 months to 4 months followed by compound removal and measured after 1 months by immunolabelling based confocal microscopic analysis (reference value: 63 to 124); assay type: functional; settings: route po, time 2.5 months, 1825 h
How it was run: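 For the repopulation paradigm, 5xFAD mice ate 1200 ppm PLX5622 chow from 1.5 to 4 months of age. Inhibitor chow was then withdrawn, and brains were examined one month later. Sections were stained with Thio-S and immunolabeled for IBA1, then analysed by confocal microscopy in cortical regions.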

## FC(F)(F)c1ccc(CNc2ccc(Cc3c[nH]c4ncc(Cl)cc34)cn2)cn1 [PEXIDARTINIB]
[1]
  Activity: >99%

## COc1ncc(F)cc1CNc1ccc(Cc2c[nH]c3ncc(C)cc23)c(F)n1 [PLX-5622]
[2]
  concentration at 4320 h: 9090 ng/mL
[3]
  IC50: > 1 µM
[4]
  AUC(0-inf): 2100 ng·h/mL
[5]
  half-life: 2.2 h
[6]
  Activity: 2
[7]
  IC50: > 1 µM
[8]
  Activity: 99.34%
[9]
  Time: 201.4 s
[10]
  concentration at 4320 h: 2390 ng/mL
[11]
  Activity: 16.426 RPKM
[12]
  Activity: 0 pg
[13]
  Activity: 0.07
[14]
  IC50: > 1 µM
[15]
  Activity: 288
[16]
  IC50: > 1 µM
[17]
  Activity: 1.607 RPKM
[18]
  IC50: 0.39 µM
[19]
  Activity: 89.514 pg
[20]
  IC50: > 1 µM
[21]
  Activity: Active
[22]
  Activity: 0 RPKM
[23]
  Activity: 70.442%
[24]
  IC50: > 1 µM
[25]
  IC50: > 1 µM
[26]
  IC50: > 1 µM
[27]
  Activity: 60
